ChEMBL document CHEMBL5678813, “Optimization of a novel series of N-phenylindoline-5-sulfonamide-based acyl CoA:monoacylglycerol acyltransferase-2 inhibitors: Mitigation of CYP3A4 time-dependent inhibition and phototoxic liabilities” (Bioorg Med Chem, 2015)

What was measured:
[1] = target: 2-acylglycerol O-acyltransferase 2 (Homo sapiens, UniProt Q3SYC2); experiment: Inhibition of N-terminal FLAG-tagged full-length human MGAT2 expressed in human FreeStyle 293-F cell membrane using 13Cx18oleoyl-CoA and 2-oleoyl-glycerol as substrate preincubated for 60 mins followed by substrate addition and measured after 30 mins by RapidFire mass spectrometric analysis; assay type: cell membranes
2-acylglycerol O-acyltransferase 2 (Homo sapiens, UniProt Q3SYC2), sequence (Q3SYC2 whole entry): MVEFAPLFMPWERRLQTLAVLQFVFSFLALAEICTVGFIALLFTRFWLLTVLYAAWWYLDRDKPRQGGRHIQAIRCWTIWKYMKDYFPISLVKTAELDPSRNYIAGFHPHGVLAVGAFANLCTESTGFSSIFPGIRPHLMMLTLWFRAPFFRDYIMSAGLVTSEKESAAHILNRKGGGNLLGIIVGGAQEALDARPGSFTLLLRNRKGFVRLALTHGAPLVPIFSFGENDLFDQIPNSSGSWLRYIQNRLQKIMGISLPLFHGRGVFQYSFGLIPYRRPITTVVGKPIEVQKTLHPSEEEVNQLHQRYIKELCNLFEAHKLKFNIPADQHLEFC
Summary of the method: (§1)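 FreeStyle293 cells transfected and harvested after 2 days; total membranes isolated by ultracentrifugation. Reaction started with 13C18 oleoyl-CoA and 2-oleoyl-glycerol (20 µM each), run 30 min at room temperature. Stopped with acetonitrile/formic acid containing 1,2-dioleoyl-glycerol; read by RapidFire/MS.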

[2] = 1-Octanol/aqueous buffer partition coefficient, logD of the compound at pH 7.4 by HPLC analysis; assay type: physicochemical
[3] = target: CYP3A4 (Homo sapiens, UniProt P08684); experiment: (§2) Time-dependent inhibition of CYP3A4 in human liver microsomes using testosterone as substrate assessed as remaining activity at 30 uM preincubated with compound in presence of NADPH-generating system followed by substrate addition by UPLC analysis relative to control; assay type: ADME, Microsome; conditions: human liver microsomes, probe testosterone, read-out: Activity
CYP3A4, sequence (P08684 whole entry): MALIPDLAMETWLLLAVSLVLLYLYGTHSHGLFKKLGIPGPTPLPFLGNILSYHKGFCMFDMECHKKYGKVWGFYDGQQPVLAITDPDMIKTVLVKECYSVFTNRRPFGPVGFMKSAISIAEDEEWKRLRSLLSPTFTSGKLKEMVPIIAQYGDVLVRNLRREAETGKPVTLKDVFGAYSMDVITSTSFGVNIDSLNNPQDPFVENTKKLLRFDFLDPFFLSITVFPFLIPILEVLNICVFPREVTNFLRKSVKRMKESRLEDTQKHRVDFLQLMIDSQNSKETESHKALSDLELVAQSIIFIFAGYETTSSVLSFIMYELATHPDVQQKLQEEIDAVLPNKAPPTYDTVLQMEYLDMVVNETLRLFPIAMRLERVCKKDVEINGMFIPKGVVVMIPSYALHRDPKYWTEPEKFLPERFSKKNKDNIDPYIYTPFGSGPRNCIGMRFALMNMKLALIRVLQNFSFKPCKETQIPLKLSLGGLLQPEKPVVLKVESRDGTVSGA
Summary of the method: (§3)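 Compound at 30 µM preincubated at 37 °C with human liver microsomes in pH 7.4 phosphate buffer plus an NADPH-generating system. CYP3A4 activity then measured as testosterone 6β-hydroxylation by UPLC, expressed as % of DMSO control. Remaining activity = preincubated activity ÷ non-preincubated activity × 100; n = 2.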

[4] = test system: NIH3T3; experiment: Cytotoxicity against BALB/c mouse 3T3 cells assessed as reduction in cell viability at 6.25 uM incubated for 1 hrs in absence of UV irradiation by Celltiter-Glo assay relative to control; assay type: toxicity, cell-based; conditions: nih3t3, 1 h
Summary of the method: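 BALB/c 3T3 cells seeded at 2.5 × 10^3 cells/well and grown 1 day. Compound at 6.25 µM in EBSS with 1 mM HEPES, preincubated 1 h. Plate kept dark (–UV) while the paired plate was irradiated. Medium replaced, cultured 24 h more. Viability read as cellular ATP by CellTiter-Glo, % of 1% DMSO control; n = 3, mean ± SD.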

[5] = target: Cytochrome P450 3A4 (Homo sapiens, UniProt P08684); experiment: as §2; assay type: ADME, Microsome; conditions: microsomes, 30 µM; summary of the method: as §3
Cytochrome P450 3A4, sequence (P08684 whole entry): as above

[6] = Oral bioavailability in mouse at 1 mg/kg administered as cassette dose by LC/MS/MS analysis; assay type: ADME, organism-based; conditions: in vivo
Summary of the method: (§4)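 Non-fasted mice dosed by cassette, iv 0.1 mg/kg or po 1 mg/kg suspended in 0.5% methylcellulose aqueous solution; plasma obtained from blood by centrifugation, deproteinized with acetonitrile, and compound concentrations measured by LC/MS/MS.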

[7] = Metabolic stability in mouse liver microsomes assessed as intrinsic clearance at 1 uM incubated for 15 to 30 mins in presence of NADPH-generating system by LC/MS/MS analysis; assay type: ADME, Microsome; conditions: time 15-30 min, read-out: CLH
Summary of the method: (§5)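 Compound at 1 µM with 0.2 mg/mL liver microsomal protein in 50 mM phosphate buffer pH 7.4. Reaction started by NADPH-generating system (5 mM MgCl2, 5 mM glucose-6-phosphate, 0.5 mM β-NADP+, 1.5 U/mL G6PDH). Stopped with acetonitrile at 15 and 30 min and analysed by LC/MS/MS. Velocity taken as slope of concentration–time plot.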

[8] = Total clearance in mouse at 0.1 mg/kg, iv administered as cassette dose by LC/MS/MS analysis; assay type: ADME, organism-based; conditions: in vivo; summary of the method: as §4
[9] = AUC in mouse at 1 mg/kg, po administered as cassette dose by LC/MS/MS analysis; assay type: ADME, organism-based; conditions: in vivo; summary of the method: as §4
[10] = Permeability of compound at pH 7.4 by PAMPA assay; assay type: ADME; conditions: read-out: permeability
Summary of the method: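 Passive permeability measured by PAMPA at pH 7.4.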

[11] = Volume of distribution at steady state in mouse at 0.1 mg/kg, iv administered as cassette dose by LC/MS/MS analysis; assay type: ADME, organism-based; conditions: in vivo, read-out: Vdss; summary of the method: as §4
[12] = target: 2-acylglycerol O-acyltransferase 2 (Mus musculus, UniProt Q80W94); experiment: Inhibition of N-terminal FLAG-tagged full-length mouse MGAT2 expressed in human FreeStyle 293-F cell membrane using 13Cx18oleoyl-CoA and 2-oleoyl-glycerol as substrate preincubated for 60 mins followed by substrate addition and measured after 30 mins by RapidFire mass spectrometric analysis; assay type: cell membranes; summary of the method: as §1
2-acylglycerol O-acyltransferase 2 (Mus musculus, UniProt Q80W94), sequence (Q80W94 whole entry): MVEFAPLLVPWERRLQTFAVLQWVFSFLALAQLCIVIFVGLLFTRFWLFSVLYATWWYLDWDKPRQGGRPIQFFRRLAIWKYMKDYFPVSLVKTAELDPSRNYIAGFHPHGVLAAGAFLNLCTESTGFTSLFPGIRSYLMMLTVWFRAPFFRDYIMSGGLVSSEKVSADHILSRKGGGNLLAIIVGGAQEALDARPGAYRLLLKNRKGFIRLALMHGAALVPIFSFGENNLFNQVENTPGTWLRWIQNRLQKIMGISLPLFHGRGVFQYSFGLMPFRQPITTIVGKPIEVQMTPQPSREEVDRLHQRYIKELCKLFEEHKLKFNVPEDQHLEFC

[13] = MRT in mouse at 1 mg/kg, po administered as cassette dose by LC/MS/MS analysis; assay type: ADME, organism-based; conditions: in vivo; summary of the method: as §4
[14] = Metabolic stability in human liver microsomes assessed as intrinsic clearance at 1 uM incubated for 15 to 30 mins in presence of NADPH-generating system by LC/MS/MS analysis; assay type: ADME, Microsome; conditions: time 15-30 min, read-out: CLH; summary of the method: as §5

`O=C1CCCN1c1cc(S(=O)(=O)Nc2ccc(C(F)(F)F)cc2F)cc2c1N(C(=O)OC1CCN(CC(F)(F)C(F)(F)F)CC1)CC2` showed an IC50 [1] of 42 nM, a logD [2] of 4.1 and an activity at 30 µM [3] of 93%.

In the case of `O=C1CCCN1c1cc(S(=O)(=O)Nc2c(F)cc(Cl)cc2F)cc2c1N(c1ncc(-c3ccc(C(F)(F)F)cc3)cn1)CC2`, the IC50 [1] is reported as 0.69 nM, the Activity [4] is reported as 105% and the logD [2] is reported as 3.8. The TDI [5] was “Not Active”.

For `O=C1CCCN1c1cc(S(=O)(=O)Nc2c(F)cc(Cl)cc2F)cc2c1N(c1ncc(-c3ccc(C(F)(F)F)cc3F)cn1)CC2`, the IC50 [1] was 0.42 nM, the Activity [4] was 98% and the logD [2] was 4.1.

In the case of `O=C1CCCN1c1cc(S(=O)(=O)Nc2c(F)cc(Cl)cc2F)cc2c1N(c1ncc(-n3ccc(C(F)(F)F)n3)cn1)CC2`, the IC50 [1] is reported as 8.2 nM, the Activity [4] is reported as 105% and the logD [2] is reported as 3.1.

With `O=C1CCCN1c1cc(S(=O)(=O)Nc2ccc(F)cc2F)cc2c1N(C(=O)OC1CCN(CC(F)(F)C(F)(F)F)CC1)CC2` the IC50 [1] was 4.1 nM, the logD [2] was 3.7 and the activity at 30 µM [3] was 59%.

`Cn1nc(C(F)(F)F)cc1-c1cnc(N2CCc3cc(S(=O)(=O)Nc4c(F)cc(Cl)cc4F)cc(N4CCNC4=O)c32)nc1` showed a bioavailability [6] of 16%, a microsomal CLint at 1 µM [7] of 33 µL/min/mg and a clearance [8] of 39.5 mL/min/kg. For the same molecule, the AUC [9] was 72 ng·h/mL, the IC50 [1] was 3.7 nM and the Activity [4] was 111%. It also gave a Papp [10] of 4 ×10⁻⁶ cm/s, a Vd [11] of 1.96 L/kg and an IC50 [12] of 1.9 nM. It also gave an MRT [13] of 2.3 h, a microsomal CLint at 1 µM [14] of 4 µL/min/mg and a logD [2] of 2.7.

In the case of `O=C1CCCN1c1cc(S(=O)(=O)Nc2ccc(F)cc2F)cc2c1N(C(=O)Nc1ccc(C(F)(F)F)cc1)CC2`, the IC50 [1] is reported as 3.4 nM and the activity at 30 µM [3] is reported as 43%.

In the case of `O=C1CCCN1c1cc(S(=O)(=O)Nc2c(F)cc(Cl)cc2F)cc2c1N(C(=O)Nc1ccc(C(F)(F)F)cc1)CC2`, the IC50 [1] is reported as 30 nM, the logD [2] is reported as 3.3 and the activity at 30 µM [3] is reported as 89%.

`Cc1cc(C(F)(F)F)nn1-c1cnc(N2CCc3cc(S(=O)(=O)Nc4c(F)cc(Cl)cc4F)cc(N4CCCC4=O)c32)nc1` gave a bioavailability [6] of 52%, a microsomal CLint at 1 µM [7] of 27 µL/min/mg and a clearance [8] of 7.85 mL/min/kg. The AUC [9] was 1120 ng·h/mL, the IC50 [1] was 2.1 nM and the Activity [4] was 112%. It also gave a Papp [10] of 18.5 ×10⁻⁶ cm/s, a Vd [11] of 1.02 L/kg and an IC50 [12] of 1.1 nM. It also gave an MRT [13] of 2.6 h and a logD [2] of 2.9.

Molecule `O=C1CCCN1c1cc(S(=O)(=O)Nc2c(F)cc(Cl)cc2F)cc2c1N(C(=O)OC1CCN(CC(F)(F)C(F)(F)F)CC1)CC2` has an IC50 [1] of 19 nM, a logD [2] of 3.8 and an activity at 30 µM [3] of 82%.

Work on `O=C1CCCN1c1cc(S(=O)(=O)Nc2c(F)cc(Cl)cc2F)cc2c1N(c1ncc(-n3cc(C(F)(F)F)cn3)cn1)CC2` yielded an IC50 [1] of 6.2 nM, an Activity [4] of 109% and a logD [2] of 3.1.

`CC(=O)Nc1cc(S(=O)(=O)Nc2ccc(F)cc2F)cc2c1N(CCc1ccccc1)CC2` showed an IC50 [1] of 1 nM and an activity at 30 µM [3] of 13%.

With `O=C1CCCN1c1cc(S(=O)(=O)Nc2c(F)cc(F)cc2F)cc2c1N(C(=O)OC1CCN(CC(F)(F)C(F)(F)F)CC1)CC2` the IC50 [1] was 75 nM, the logD [2] was 3.4 and the activity at 30 µM [3] was 95%.

`O=C1CCCN1c1cc(S(=O)(=O)Nc2c(F)cc(Cl)cc2F)cc2c1N(c1ccc(-c3ccc(C(F)(F)F)cc3)cc1)CC2` gave an IC50 [1] of 0.25 nM, an Activity [4] of 95% and a logD [2] of 4.5. The TDI [5] was “Not Active”.
